This note sets out measurements from the array DNA melting data of Ke et al. (doi:10.1101/2024.01.08.574731).

Data set [1] in a line: folding enthalpy; higher = less favourable; fluorescence melt of hairpins on a sequencing array, two-state fit. The settings on record: sodium 0.088 M. The gist of the method: (§1)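 With Cy3 and quencher oligos annealed, library hairpins on a sequenced MiSeq flow cell were imaged for Cy3 fluorescence in 50 mM Na-HEPES pH 8.0, 25 mM NaCl, in 2.5 °C steps up to 60 °C. Melting temperature and folding enthalpy were derived from bootstrapped two-state fits of signals normalised to pre-quench Cy3 and to control constructs. Four replicates were combined by inverse variance, with fitted temperatures raised by 9.35 °C to match UV melts.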

The nature of data set [2]: melting temperature; fluorescence melt of hairpins on a sequencing array, two-state fit, raised by 9.35 °C to match UV melts. The settings on record: sodium 0.088 M. The gist of the method: as §1

On to GATCAGACTCCTGATC ((((((....)))))), for which the folding enthalpy in data set [1] is -36.1 kcal/mol. The Tm in data set [2] came to 47.5 °C.

For the sequence GATCAGACTTCTGATC ((((((....)))))), the folding enthalpy in data set [1] is -36.3 kcal/mol. The Tm in data set [2] turned out to be 50.3 °C.

On to GATCAGAGAACTGATC ((((((....)))))), for which the folding enthalpy in data set [1] was -30.5 kcal/mol. For the same sequence, in data set [2], the Tm came out at 44.5 °C.

In the case of GATCAGAGACCTGATC ((((((....)))))), the folding enthalpy in data set [1] is -34.6 kcal/mol. In addition, the Tm in data set [2] was 45.6 °C.

With GATCAGATACTGATC ((((((...)))))), the folding enthalpy in data set [1] is -34.2 kcal/mol. In addition, the Tm in data set [2] was 50.6 °C.

On to GATCAGATAGCTGATC ((((((....)))))), for which, in data set [1], the folding enthalpy was -38 kcal/mol. The Tm in data set [2] was determined as 46.8 °C.

As to GATCAGATCCCTGATC ((((((....)))))), the folding enthalpy in data set [1] is -31.8 kcal/mol. The Tm in data set [2] is 48.3 °C.

In the case of GATCAGATGCCTGATC ((((((....)))))), the folding enthalpy in data set [1] was -23.8 kcal/mol. In data set [2], the Tm is 48.4 °C.

Take GATCAGATGGCTGATC ((((((....)))))): the folding enthalpy in data set [1] was -30.4 kcal/mol. In addition, in data set [2], the Tm was 49.3 °C.

In the case of GATCAGCAGGCTGATC ((((((....)))))), the folding enthalpy in data set [1] is -42.1 kcal/mol. Also, in data set [2], the Tm is 59.2 °C.

Take GATCAGCCAGCTGATC ((((((....)))))): in data set [1], the folding enthalpy is -40.1 kcal/mol. The Tm in data set [2] was determined as 56.5 °C.

As to GATCAGCCGACTGATC ((((((....)))))), the folding enthalpy in data set [1] was -35.5 kcal/mol. For the same sequence, the Tm in data set [2] was 49.6 °C.

GATCAGCGAAAGCTATC (((.(((....)))))): in data set [1], the folding enthalpy is -12 kcal/mol. In data set [2], the Tm came to 32.6 °C.

Regarding GATCAGCGATCTGATC ((((((....)))))), the folding enthalpy in data set [1] was -19.5 kcal/mol. Also, the Tm in data set [2] was 50 °C.

For GATCAGCGCCTGATC ((((((...)))))), the folding enthalpy in data set [1] is -38.9 kcal/mol. The Tm in data set [2] turned out to be 48.7 °C.

Consider GATCAGCGCGCTGATC ((((((....)))))), for which the folding enthalpy in data set [1] is -43 kcal/mol. The Tm in data set [2] is 67.4 °C.

Take GATCAGCGTACTGATC ((((((....)))))): in data set [1], the folding enthalpy is -30.2 kcal/mol. In addition, the Tm in data set [2] is 51.6 °C.

For GATCAGCTTTCTGATC ((((((....)))))), the folding enthalpy in data set [1] was -35 kcal/mol. Besides, the Tm in data set [2] worked out at 50.5 °C.

Consider GATCAGGAACCTGATC ((((((....)))))), for which the folding enthalpy in data set [1] is -35 kcal/mol. The Tm in data set [2] worked out at 54.5 °C.

Regarding GATCAGGAGCCTGATC ((((((....)))))), the folding enthalpy in data set [1] is -31.6 kcal/mol. Also, in data set [2], the Tm was found to be 49.9 °C.

GATCAGGAGGCTGATC ((((((....)))))): the folding enthalpy in data set [1] is -37.2 kcal/mol. Also, the Tm in data set [2] turned out to be 48.2 °C.

Consider GATCAGGATACTGATC ((((((....)))))), for which the folding enthalpy in data set [1] was -33.8 kcal/mol. In data set [2], the Tm worked out at 56 °C.

As to GATCAGGCATCTGATC ((((((....)))))), in data set [1], the folding enthalpy was -45.1 kcal/mol. Further, the Tm in data set [2] was found to be 55.6 °C.

In the case of GATCAGGCGGCTGATC ((((((....)))))), the folding enthalpy in data set [1] was -47.8 kcal/mol. Besides, the Tm in data set [2] was found to be 53.2 °C.

Regarding GATCAGGGATCTGATC ((((((....)))))), the folding enthalpy in data set [1] is -29.1 kcal/mol. In data set [2], the Tm turned out to be 57.1 °C.

In the case of GATCAGGGCACTGATC ((((((....)))))), the folding enthalpy in data set [1] is -37.2 kcal/mol. Also, in data set [2], the Tm turned out to be 59.8 °C.

GATCAGGGCCTGATC ((((((...)))))): the folding enthalpy in data set [1] was -68.2 kcal/mol. Besides, the Tm in data set [2] worked out at 53 °C.

Take GATCAGGGGCTGATC ((((((...)))))): the folding enthalpy in data set [1] is -27.4 kcal/mol. Also, in data set [2], the Tm is 47.5 °C.

Consider GATCAGGGTCTGATC ((((((...)))))), for which the folding enthalpy in data set [1] is -24.1 kcal/mol. For the same sequence, the Tm in data set [2] is 49.7 °C.

Consider GATCAGGTTACTGATC ((((((....)))))), for which the folding enthalpy in data set [1] is -38.2 kcal/mol. Besides, in data set [2], the Tm came out at 57.6 °C.

In the case of GATCAGGTTCTGATC ((((((...)))))), the folding enthalpy in data set [1] was -34.1 kcal/mol. Further, the Tm in data set [2] came to 50.5 °C.

With GATCAGGTTGCTGATC ((((((....)))))), the folding enthalpy in data set [1] is -46.3 kcal/mol. In addition, the Tm in data set [2] was 51.2 °C.

In the case of GATCAGTAAGCTGATC ((((((....)))))), the folding enthalpy in data set [1] is -41.3 kcal/mol. In addition, the Tm in data set [2] came to 52.3 °C.

Take GATCAGTACGCTGATC ((((((....)))))): in data set [1], the folding enthalpy was -44.1 kcal/mol. Besides, in data set [2], the Tm worked out at 53.8 °C.

GATCAGTAGCCTGATC ((((((....)))))): the folding enthalpy in data set [1] is -31.4 kcal/mol. For the same sequence, in data set [2], the Tm was determined as 49.6 °C.

Regarding GATCAGTCCCCTGATC ((((((....)))))), the folding enthalpy in data set [1] is -35.7 kcal/mol. Further, the Tm in data set [2] was 49.3 °C.

Consider GATCAGTCCGCTGATC ((((((....)))))), for which the folding enthalpy in data set [1] was -53.2 kcal/mol. The Tm in data set [2] came to 53.1 °C.

Consider GATCAGTCGCCTGATC ((((((....)))))), for which the folding enthalpy in data set [1] is -57.2 kcal/mol. In addition, the Tm in data set [2] was 51.5 °C.
